{"data": "Measured values pooled from the literature", "organism": "Streptococcus pneumoniae", "observed": "microbial growth", "note": "Each line is one published result; the experiments were not run side by side."}
{"Structure (SMILES)": "C[C@@H](O)[C@H]1C(=O)N2C(C(=O)O)=C(S[C@@H]3CN[C@H](C(=O)N(C)C)C3)[C@H](C)[C@H]12", "method": "broth dilution", "strain": "ATCC49619", "MIC": "0.25 µg/mL"}
{"Structure (SMILES)": "O=C(O)CN1C(=O)/C(=C/c2c3ccccc3c(-c3ccc(N(c4ccccc4)c4ccccc4)cc3)c3ccccc23)NC1=S", "method": "broth dilution", "strain": "ATCC49619", "MIC": "> 1000 µg/mL"}
{"Structure (SMILES)": "CN(C)c1cc(NC(=O)CNC(C)(C)C)c(O)c2c1C[C@H]1C[C@H]3[C@H](N(C)C)C(O)=C(C(N)=O)C(=O)[C@@]3(O)C(O)=C1C2=O", "strain": "157E", "MIC": "< 0.06 µg/mL"}
{"Structure (SMILES)": "O=C1NC(=S)S/C1=C\\c1ccc(-c2ccc(N(c3ccccc3)c3ccccc3)cc2)c2ccccc12", "method": "broth dilution", "strain": "ATCC49619", "MIC": "1000 µg/mL"}
{"Structure (SMILES)": "CN(C)[C@@H]1C(O)=C(C(N)=O)C(=O)[C@@]2(O)C(O)=C3C(=O)c4c(cc5cc(N)ccc5c4O)C[C@H]3C[C@@H]12", "method": "broth dilution", "strain": "ATCC49619", "MIC": "1 µg/mL"}
{"Structure (SMILES)": "COc1cc(Cc2cnc(N)nc2N)cc(OC)c1OC", "method": "broth dilution", "time": "24 h", "MIC": "0.25 µg/mL"}
{"Structure (SMILES)": "O=C1NC(=S)N/C1=C\\c1ccc(-c2ccc(N(c3ccccc3)c3ccccc3)cc2)cc1", "method": "broth dilution", "strain": "ATCC49619", "MIC": "> 1000 µg/mL"}
{"Structure (SMILES)": "CN(C)[C@@H]1C(O)=C(C(N)=O)C(=O)[C@@]2(O)C(O)=C3C(=O)c4c(cc5ccc(-c6ccccc6)cc5c4O)C[C@H]3C[C@@H]12", "method": "broth dilution", "strain": "ATCC49619", "MIC": "32 µg/mL"}
{"Structure (SMILES)": "O=C1NC(=S)S/C1=C\\c1ccc(-c2ccc(N(c3ccccc3)c3ccccc3)cc2)cc1", "method": "broth dilution", "strain": "ATCC49619", "MIC": "1000 µg/mL"}
{"Structure (SMILES)": "O=[N+]([O-])c1ccc(O)c2ncccc12", "method": "broth dilution", "strain": "ATCC49619", "MIC": "8 µg/mL"}
{"Structure (SMILES)": "O=c1[nH]cc(F)c(=O)[nH]1", "method": "broth dilution", "time": "24 h", "MIC": "0.125 µg/mL"}
{"Structure (SMILES)": "N=C(N)NN=Cc1ccc(OC/C=C\\COc2ccc(C=NNC(=N)N)cc2)cc1", "strain": "D39", "time": "16 h", "MIC": "≤ 3 µg/mL"}
{"Structure (SMILES)": "CN(C)[C@@H]1C(O)=C(C(N)=O)C(=O)[C@@]2(O)C(O)=C3C(=O)c4c(cc5ccc(CN6CC(C#N)C6)cc5c4O)C[C@H]3C[C@@H]12", "method": "broth dilution", "strain": "ATCC49619", "MIC": "0.5 µg/mL"}
{"Structure (SMILES)": "CN(C)c1ccc(O)c2c1C[C@H]1C[C@H]3[C@H](N(C)C)C(O)=C(C(N)=O)C(=O)[C@@]3(O)C(O)=C1C2=O", "strain": "157E", "MIC": "< 0.06 µg/mL"}
